# “And” between values parts separate entries of the source, which are not always exact repeats. Identical values can stand only once. Square brackets hold non-standard residues; d marks the D form. Peptide text beside a SMILES is read from it. Nle = CCCC[C@H](N)C(=O)O
# Species: Rattus norvegicus
# Experiment: In vitro for agonist activity by measuring release of ACTH by rat pituitary cells in culture relative to human Corticotropin-Releasing factor (CRF)
# Assay type: functional, Pituitary gland cell
# Outline: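 Male Sprague–Dawley rat anterior pituitary cells, collagenase-dissociated, plated at 0.16 × 10⁶ cells/well in 2% FBS medium. After 3 days, washed into 0.1% BSA medium, preincubated 1 h, washed again, then exposed to peptide for 3 h. Medium ACTH measured by radioimmunoassay.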
row,SMILES,Potency
1,CCCC[C@H](NC(=O)[C@H](CCC(=O)O)NC(=O)[C@H](CC(C)C)NC(=O)[C@H](CCCC)NC(=O)[C@H](CCC(=O)O)NC(=O)[C@H](CCCN=C(N)N)NC(=O)[C@H](CC(C)C)NC(=O)[C@H](CC(C)C)NC(=O)[C@H](Cc1c[nH]cn1)NC(=O)[C@@H](Cc1ccccc1)NC(=O)[C@@H](NC(=O)[C@H](CC(C)C)NC(=O)[C@H](CC(=O)O)NC(=O)[C@H](CC(C)C)NC(=O)[C@H](CO)NC(=O)[C@@H](NC(=O)[C@@H]1CCCN1C(=O)[C@@H]1CCCN1C(C)=O)[C@@H](C)CC)[C@@H](C)O)C(=O)N[C@@H](C)C(=O)N[C@@H](CCCCN)C(=O)N[C@@H](C)C(=O)N[C@@H](CCC(=O)O)C(=O)N[C@@H](CCC(N)=O)C(=O)N[C@@H](CCC(=O)O)C(=O)N[C@@H](C)C(=O)N[C@@H](CCC(=O)O)C(=O)N[C@@H](CCC(N)=O)C(=O)N[C@@H](C)C(=O)N[C@@H](C)C(=O)N[C@@H](CC(C)C)C(=O)N[C@@H](CC(N)=O)C(=O)N[C@@H](CCCN=C(N)N)C(=O)N[C@@H](CC(C)C)C(=O)N[C@@H](CC(C)C)C(=O)N[C@@H](CC(C)C)C(=O)N[C@@H](CCC(=O)O)C(=O)N[C@@H](CCC(=O)O)C(=O)N[C@@H](C)C(N)=O,1.3
2,CCCC[C@H](NC(=O)[C@H](CCC(=O)O)NC(=O)[C@H](CC(C)C)NC(=O)[C@H](CCCC)NC(=O)[C@H](CCC(=O)O)NC(=O)[C@H](CCCN=C(N)N)NC(=O)[C@H](CC(C)C)NC(=O)[C@H](CC(C)C)NC(=O)[C@H](Cc1c[nH]cn1)NC(=O)[C@@H](Cc1ccccc1)NC(=O)[C@@H](NC(=O)[C@H](CC(C)C)NC(=O)[C@H](CC(=O)O)NC(=O)[C@H](CC(C)C)NC(=O)[C@H](CO)NC(=O)[C@@H](NC(=O)[C@@H]1CCCN1C(=O)[C@@H]1CCCN1C(C)=O)[C@@H](C)CC)[C@@H](C)O)C(=O)N[C@@H](C)C(=O)N[C@@H](CCCCN)C(=O)N[C@@H](C)C(=O)N[C@@H](CCC(=O)O)C(=O)N[C@@H](CCC(N)=O)C(=O)N[C@@H](CCC(=O)O)C(=O)N[C@@H](C)C(=O)N[C@@H](CCC(=O)O)C(=O)N1C(=O)[C@H](C)NC(=O)[C@H](C)NC(=O)[C@@H](N)CCC(=O)NCCCC[C@H]1C(=O)N[C@@H](CC(N)=O)C(=O)N[C@@H](CCCN=C(N)N)C(=O)N[C@@H](CC(C)C)C(=O)N[C@@H](CC(C)C)C(=O)N[C@@H](CC(C)C)C(=O)N[C@@H](CCC(=O)O)C(=O)N[C@@H](CCC(=O)O)C(=O)N[C@@H](C)C(N)=O,7.5
3,CC[C@H](C)[C@H](NC(=O)[C@H](CO)NC(=O)[C@H](CC(C)C)NC(=O)[C@H](CO)NC(=O)[C@@H]1CCCN1C(C)=O)C(=O)N[C@@H](CC(=O)O)C(=O)N[C@@H](CC(C)C)C(=O)N[C@H](C(=O)N[C@H](Cc1ccccc1)C(=O)N[C@@H](Cc1c[nH]cn1)C(=O)N[C@@H](CC(C)C)C(=O)N[C@@H](CC(C)C)C(=O)N[C@@H](CCCN=C(N)N)C(=O)N[C@H](C(=O)N[C@@H](CC(C)C)C(=O)N[C@@H](CC(C)C)C(=O)N[C@@H](CCC(=O)O)C(=O)N[C@@H](CC(C)C)C(=O)N[C@@H](C)C(=O)N[C@@H](CCCN=C(N)N)C(=O)N[C@H](C(=O)N[C@@H](CCC(N)=O)C(=O)N[C@@H](CO)C(=O)N[C@@H](CCC(N)=O)C(=O)N[C@@H](CCCN=C(N)N)C(=O)N[C@@H](CCC(=O)O)C(=O)N1C(=O)[C@H](CCC(=O)O)NC(=O)[C@H](C)NC(=O)[C@@H](N)CCC(=O)NCCCC[C@H]1C(=O)N[C@@H](CC(N)=O)C(=O)N[C@@H](CCCN=C(N)N)C(=O)N[C@H](C(=O)N[C@H](C(=O)N[C@@H](Cc1ccccc1)C(=O)N[C@@H](CC(=O)O)C(=O)N[C@@H](CO)C(=O)N[C@H](C(N)=O)C(C)C)[C@@H](C)CC)[C@@H](C)CC)[C@@H](C)O)[C@@H](C)O)[C@@H](C)O,3.8
4,CCCC[C@H](NC(=O)[C@H](CCC(=O)O)NC(=O)[C@@H](NC(=O)[C@H](CCCC)NC(=O)[C@H](CC(N)=O)NC(=O)[C@H](CCCN=C(N)N)NC(=O)[C@H](CC(C)C)NC(=O)[C@H](CC(C)C)NC(=O)[C@H](Cc1c[nH]cn1)NC(=O)[C@@H](Cc1ccccc1)NC(=O)[C@@H](NC(=O)[C@H](CC(C)C)NC(=O)[C@H](CC(=O)O)NC(=O)[C@@H](NC(=O)[C@H](CO)NC(=O)[C@@H](NC(=O)[C@@H]1CCCN1C(=O)[C@@H]1CCCN1C(=O)[C@H](CC(=O)O)NC(=O)[C@H](CC(=O)O)NC(=O)[C@@H](N)CC(N)=O)[C@@H](C)CC)[C@@H](C)CC)[C@@H](C)O)[C@@H](C)CC)C(=O)N[C@@H](C)C(=O)N[C@@H](CCCN=C(N)N)C(=O)N[C@H](C(=O)N[C@@H](CCC(=O)O)C(=O)N[C@@H](CC(N)=O)C(=O)N[C@@H](CCC(=O)OC)C(=O)N[C@@H](CCCN=C(N)N)C(=O)N[C@@H](CCC(=O)O)C(=O)N[C@@H](CCC(=O)O)C(=O)N[C@@H](C)C(=O)NCC(=O)N[C@@H](CCCCN)C(=O)N[C@@H](CC(N)=O)C(=O)N[C@@H](CCCN=C(N)N)C(=O)N[C@@H](CCCCN)C(=O)N[C@@H](Cc1ccc(O)cc1)C(=O)N[C@@H](CC(C)C)C(=O)N[C@@H](CC(=O)O)C(=O)N[C@@H](CCC(=O)O)C(=O)N[C@H](C(N)=O)C(C)C)[C@@H](C)CC,1.1
5,CCCC[C@H](NC(=O)[C@H](CCCN=C(N)N)NC(=O)[C@H](CC(C)C)NC(=O)[C@H](CC(C)C)NC(=O)[C@H](CCC(=O)O)NC(=O)[C@H](CC(C)C)NC(=O)[C@H](CC(C)C)NC(=O)[C@H](CC(C)C)NC(=O)[C@H](CC(=O)O)NC(=O)[C@@H](NC(=O)[C@H](CO)NC(=O)[C@@H](NC(=O)[C@@H]1CCCN1C(=O)[C@@H]1CCCN1C(=O)CNC(=O)[C@H](CCC(=O)O)NC(=O)[C@@H]1CCCN1)[C@@H](C)CC)[C@@H](C)CC)C(=O)N[C@@H](CCCC)C(=O)N[C@H](C(=O)N[C@@H](CCC(=O)O)C(=O)N[C@H](C(=O)N[C@@H](CCC(=O)O)C(=O)N[C@@H](CCCCN)C(=O)N[C@@H](CCC(N)=O)C(=O)N[C@@H](CCC(=O)O)C(=O)N[C@@H](CCCCN)C(=O)N[C@@H](CCC(=O)O)C(=O)N[C@@H](CCCCN)C(=O)N[C@H](CCC(=O)O)C(=O)N[C@H](CCC(N)=O)C(=O)N[C@H](C)C(=O)N[C@H](CCCCN)C(=O)N[C@H](CC(N)=O)C(=O)N[C@H](CC(N)=O)C(=O)N[C@H](CCCN=C(N)N)C(=O)N[C@H](CC(C)C)C(=O)N[C@H](CC(C)C)C(=O)N[C@H](CC(C)C)C(=O)N[C@H](CC(=O)O)C(=O)N[C@@H](C(=O)N[C@@H](C(N)=O)[C@H](C)CC)[C@H](C)O)[C@@H](C)CC)[C@@H](C)CC,0.53 and 0.54
6,CCCC[C@H](NC(=O)[C@H](CCC(=O)O)NC(=O)[C@@H](NC(=O)[C@H](CCCC)NC(=O)[C@H](CC(N)=O)NC(=O)[C@H](CCCN=C(N)N)NC(=O)[C@H](CC(C)C)NC(=O)[C@H](CC(C)C)NC(=O)[C@H](Cc1c[nH]cn1)NC(=O)[C@@H](Cc1ccccc1)NC(=O)[C@@H](NC(=O)[C@H](CC(C)C)NC(=O)[C@H](CC(=O)O)NC(=O)[C@@H](NC(=O)[C@H](CO)NC(=O)[C@@H](NC(=O)[C@@H]1CCCN1C(=O)[C@@H]1CCCN1C(=O)[C@H](CC(=O)O)NC(=O)[C@H](CC(=O)O)NC(=O)[C@@H](N)CC(N)=O)[C@@H](C)CC)[C@@H](C)CC)[C@@H](C)O)[C@@H](C)CC)C(=O)N[C@@H](C)C(=O)N[C@@H](CCCN=C(N)N)C(=O)N[C@H](C(=O)N[C@@H](CCC(=O)O)C(=O)N[C@@H](CC(N)=O)C(=O)N[C@@H](CCC(=O)OC)C(=O)N[C@@H](CCCN=C(N)N)C(=O)N[C@@H](CCC(=O)O)C(=O)N1C(=O)CNC(=O)[C@H](C)NC(=O)[C@@H](N)CCC(=O)NCCCC[C@H]1C(=O)N[C@@H](CC(N)=O)C(=O)N[C@@H](CCCN=C(N)N)C(=O)N[C@@H](CCCCN)C(=O)N[C@@H](Cc1ccc(O)cc1)C(=O)N[C@@H](CC(C)C)C(=O)N[C@@H](CC(=O)O)C(=O)N[C@@H](CCC(=O)O)C(=O)N[C@H](C(N)=O)C(C)C)[C@@H](C)CC,2.9
7,CCCC[C@H](NC(=O)[C@H](CCC(=O)O)NC(=O)[C@H](CC(C)C)NC(=O)[C@H](CCCC)NC(=O)[C@H](CCC(=O)O)NC(=O)[C@H](CCCN=C(N)N)NC(=O)[C@H](CC(C)C)NC(=O)[C@H](CC(C)C)NC(=O)[C@H](Cc1c[nH]cn1)NC(=O)[C@H](Cc1ccccc1)NC(=O)[C@@H](NC(=O)[C@H](CC(C)C)NC(=O)[C@H](CC(=O)O)NC(=O)[C@H](CC(C)C)NC(C)=O)[C@@H](C)O)C(=O)N[C@@H](C)C(=O)N[C@@H](CCCCN)C(=O)N[C@@H](C)C(=O)N[C@@H](CCC(=O)O)C(=O)N[C@@H](CCC(N)=O)C(=O)N[C@@H](CCC(=O)O)C(=O)N[C@@H](C)C(=O)N[C@@H](CCC(=O)O)C(=O)N[C@@H](CCC(N)=O)C(=O)N[C@@H](C)C(=O)N[C@@H](C)C(=O)N[C@@H](CC(C)C)C(=O)N[C@@H](CC(N)=O)C(=O)N[C@@H](CCCN=C(N)N)C(=O)N[C@@H](CC(C)C)C(=O)N[C@@H](CC(C)C)C(=O)N[C@@H](CC(C)C)C(=O)N[C@@H](CCC(=O)O)C(=O)N[C@@H](CCC(=O)O)C(=O)N[C@@H](C)C(N)=O (Ac-LDLTFHLLRE[Nle]LE[Nle]AKAEQEAEQAALNRLLLEEA-NH2),0.004
8,CC[C@H](C)[C@H](NC(=O)[C@H](CO)NC(=O)[C@H](CC(C)C)NC(=O)[C@H](CO)NC(=O)[C@H]1CCCN1C(=O)[C@H](CC(N)=O)NC(=O)[C@@H](N)CC(=O)O)C(=O)N[C@@H](CC(=O)O)C(=O)N[C@@H](CC(C)C)C(=O)N[C@H](C(=O)N[C@@H](Cc1ccccc1)C(=O)N[C@@H](Cc1c[nH]cn1)C(=O)N[C@@H](CC(C)C)C(=O)N[C@@H](CC(C)C)C(=O)N[C@@H](CCCN=C(N)N)C(=O)N[C@H](C(=O)N[C@@H](CC(C)C)C(=O)N[C@@H](CC(C)C)C(=O)N[C@@H](CCC(=O)O)C(=O)N[C@@H](CC(C)C)C(=O)N[C@@H](C)C(=O)N[C@@H](CCCN=C(N)N)C(=O)N[C@H](C(=O)N[C@@H](CCC(N)=O)C(=O)N[C@@H](CO)C(=O)N[C@@H](CCC(N)=O)C(=O)N[C@@H](CCCN=C(N)N)C(=O)N[C@@H](CCC(=O)O)C(=O)N[C@@H](CCCN=C(N)N)C(=O)N[C@@H](C)C(=O)N[C@@H](CCC(=O)O)C(=O)N[C@@H](CCC(N)=O)C(=O)N[C@@H](CC(N)=O)C(=O)N[C@@H](CCCN=C(N)N)C(=O)N[C@H](C(=O)N[C@H](C(=O)N[C@@H](Cc1ccccc1)C(=O)N[C@@H](CC(=O)O)C(=O)N[C@@H](CO)C(=O)N[C@H](C(N)=O)C(C)C)[C@@H](C)CC)[C@@H](C)CC)[C@@H](C)O)[C@@H](C)O)[C@@H](C)O (stereo in doubt; 36),3.1

# — ChEMBL document CHEMBL1131019, “Minimal-size, constrained corticotropin-releasing factor agonists with i-(i+3) Glu-Lys and Lys-Glu bridges” (1998)
